Key:
Rattus norvegicus [1] = species on record: Rattus norvegicus; experiment: Selectivity ratio of Ki for alpha1A adrenoceptor in Wistar rat vas deferens to EC50 for Alpha-1D adrenoceptor in Wistar rat thoracic aorta; type: tissue-based
[2] = Selectivity ratio of Ki for human alpha1A adrenoceptor to Ki for human Alpha-1B adrenoceptor
Method in brief: (§1)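 Subtype selectivity is the antilog of the difference between pKi values, from [³H]prazosin displacement (0.1–0.4 nM, 30 min, 25 °C, pH 7.4) at cloned human α1a, α1b and α1d receptors in CHO membranes. Ki values came from IC50 via Cheng–Prusoff.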

Rattus norvegicus [3] = species on record: Rattus norvegicus; experiment: Selectivity ratio of Ki for alpha1A adrenoceptor in Wistar rat vas deferens to Ki for Alpha-1D adrenoceptor in Wistar rat thoracic aorta; type: tissue-based
Rattus norvegicus [4] = species on record: Rattus norvegicus; experiment: Selectivity ratio of EC50 for alpha1A adrenoceptor in Wistar rat vas deferens to EC50 for Alpha-1D adrenoceptor in Wistar rat thoracic aorta; type: tissue-based
[5] = Selectivity ratio of Ki for human alpha1A adrenoceptor to Ki for human Alpha-1D adrenoceptor; method in brief: as §1
[6] = biological target: T1, Alpha-1A adrenergic receptor (Homo sapiens, UniProt P35348); experiment: Displacement of [3H]prazosin from human alpha1A adrenoceptor expressed in CHO cells; type: cell-based
T1 sequence (P35348 whole entry): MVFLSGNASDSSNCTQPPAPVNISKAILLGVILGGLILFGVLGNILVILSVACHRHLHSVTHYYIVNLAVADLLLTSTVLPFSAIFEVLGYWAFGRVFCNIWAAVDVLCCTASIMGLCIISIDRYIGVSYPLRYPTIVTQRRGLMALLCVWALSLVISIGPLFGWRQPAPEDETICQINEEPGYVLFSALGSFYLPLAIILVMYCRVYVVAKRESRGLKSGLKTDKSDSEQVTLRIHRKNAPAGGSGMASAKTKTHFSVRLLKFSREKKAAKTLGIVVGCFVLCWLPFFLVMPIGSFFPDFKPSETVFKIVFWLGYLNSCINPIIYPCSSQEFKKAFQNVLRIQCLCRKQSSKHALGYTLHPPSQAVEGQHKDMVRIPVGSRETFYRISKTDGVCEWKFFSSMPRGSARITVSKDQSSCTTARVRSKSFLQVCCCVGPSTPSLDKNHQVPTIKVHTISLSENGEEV
Method in brief: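 Membranes ([…], as printed) from CHO cells stably expressing the cloned human α1a subtype were incubated with 0.1–0.4 nM [³H]prazosin and competitor (1 pM up to the top concentration) in 50 mM Tris-HCl, pH 7.4, for 30 min at 25 °C. Non-specific binding was defined with phentolamine, and incubations ended by rapid filtration. IC50 was converted to Ki by Cheng–Prusoff. Reported as pKi from 2–3 triplicate experiments.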

[7] = biological target: T2, Alpha-1D adrenergic receptor (Homo sapiens, UniProt P25100); experiment: Displacement of [3H]prazosin from human Alpha-1D adrenoceptor expressed in CHO cells; type: cell-based
T2 sequence (P25100 whole entry): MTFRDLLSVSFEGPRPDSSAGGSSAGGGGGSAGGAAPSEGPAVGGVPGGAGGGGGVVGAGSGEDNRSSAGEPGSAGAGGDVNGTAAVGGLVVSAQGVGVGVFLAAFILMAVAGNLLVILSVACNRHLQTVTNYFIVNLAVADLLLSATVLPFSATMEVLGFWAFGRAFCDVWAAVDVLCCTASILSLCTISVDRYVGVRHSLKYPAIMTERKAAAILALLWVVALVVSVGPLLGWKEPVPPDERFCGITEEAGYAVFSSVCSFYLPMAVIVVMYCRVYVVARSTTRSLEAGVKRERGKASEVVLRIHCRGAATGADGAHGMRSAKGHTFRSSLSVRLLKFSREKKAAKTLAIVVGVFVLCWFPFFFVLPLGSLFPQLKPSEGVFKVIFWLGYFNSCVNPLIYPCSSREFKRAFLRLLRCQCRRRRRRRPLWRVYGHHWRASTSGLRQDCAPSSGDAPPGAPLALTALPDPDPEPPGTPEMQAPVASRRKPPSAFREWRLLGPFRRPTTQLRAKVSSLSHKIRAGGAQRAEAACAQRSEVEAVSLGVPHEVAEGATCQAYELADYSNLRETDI
Method in brief: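 Membranes ([…], as printed) from CHO cells stably expressing the cloned human α1d subtype were incubated with 0.1–0.4 nM [³H]prazosin and competing drug (1 pM upward) in 50 mM Tris-HCl, pH 7.4, for 30 min at 25 °C. Phentolamine defined non-specific binding. IC50 was converted to Ki by Cheng–Prusoff. Reported as pKi from 2–3 triplicate experiments.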

Rattus norvegicus [8] = species on record: Rattus norvegicus; experiment: Selectivity ratio of Ki for alpha1D adrenoceptor in Wistar rat thoracic aorta to Ki for Alpha-1B adrenoceptor in Wistar rat spleen; type: tissue-based
Rattus norvegicus [9] = species on record: Rattus norvegicus; experiment: Selectivity ratio of EC50 for alpha1D adrenoceptor in Wistar rat thoracic aorta to EC50 for Alpha-1B adrenoceptor in Wistar rat spleen; type: tissue-based
[10] = biological target: T3, Alpha-1D adrenergic receptor (Rattus norvegicus, UniProt P23944); experiment: Antagonist activity at Alpha-1D adrenoceptor in Wistar rat thoracic aorta assessed as noradrenaline induced contractions after 30 mins
T3 sequence (P23944 whole entry): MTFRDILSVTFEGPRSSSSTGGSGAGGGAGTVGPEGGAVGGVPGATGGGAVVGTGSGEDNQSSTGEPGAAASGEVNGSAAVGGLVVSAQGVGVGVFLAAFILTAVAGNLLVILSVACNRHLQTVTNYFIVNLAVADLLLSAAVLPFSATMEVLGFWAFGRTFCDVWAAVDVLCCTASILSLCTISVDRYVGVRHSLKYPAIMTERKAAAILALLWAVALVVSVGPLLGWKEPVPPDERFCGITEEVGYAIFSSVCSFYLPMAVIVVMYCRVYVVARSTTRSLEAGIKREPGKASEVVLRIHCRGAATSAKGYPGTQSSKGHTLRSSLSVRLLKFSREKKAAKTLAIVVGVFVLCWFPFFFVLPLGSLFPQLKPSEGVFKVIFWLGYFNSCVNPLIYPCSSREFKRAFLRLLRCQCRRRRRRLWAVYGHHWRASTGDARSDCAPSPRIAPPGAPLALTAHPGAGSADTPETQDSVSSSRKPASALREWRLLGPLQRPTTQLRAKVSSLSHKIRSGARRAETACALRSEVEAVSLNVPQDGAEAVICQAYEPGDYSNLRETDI

Row | SMILES | Selectivity ratio (Rattus norvegicus [1]) | Ki ratio [2] | Selectivity ratio (Rattus norvegicus [3]) | Selectivity ratio (Rattus norvegicus [4]) | Ki ratio [5] | Ki [6] [nM] | Ki [7] [nM] | Selectivity ratio (Rattus norvegicus [8]) | Selectivity ratio (Rattus norvegicus [9]) | Kb [10] [nM]
1 | COc1ccc(C[C@@H](C)NCCOc2ccccc2OCc2ccccc2)cc1S(N)(=O)=O | 3 | 6 | 3 | 3 | 0.9 | 0.347 | 0.324 | 4 | 4 | –
2 | COc1ccc(C[C@@H](C)NC[C@@H]2Oc3ccccc3O[C@@H]2C)cc1S(N)(=O)=O | 1 | 3 | 1 | 1 | 1 | 11.5 | 15.5 | 0.8 | 0.8 | 21.4
3 | COc1ccc(C[C@@H](C)NCCOc2ccccc2OC(C)C)cc1S(N)(=O)=O | 2 | 5 | 2 | 2 | 0.7 | 0.339 | 0.245 | 3 | 3 | 0.501
4 | COc1ccc(C[C@@H](C)NC[C@H]2Oc3ccccc3O[C@H]2C)cc1S(N)(=O)=O | 2 | 4 | 2 | 2 | 0.9 | 19.1 | 17.4 | 0.5 | 0.5 | 60.3
5 | COc1ccc(C[C@@H](C)NCCOc2ccccc2OCC(F)(F)F)cc1S(N)(=O)=O | 4 | 9 | 4 | 4 | 2 | 0.603 | 0.955 | 1 | 1 | 0.955

From ChEMBL document CHEMBL1629492 (Eur J Med Chem, 2010)
